Assay results pooled from the literature.
Each line is one published result; the experiments were not run side by side.
PIK3CA E545A: Phosphatidylinositol 4,5-bisphosphate 3-kinase catalytic subunit alpha isoform (PIK3CA, Homo sapiens, UniProt P42336, E545A)
PIK3CA E545K: Phosphatidylinositol 4,5-bisphosphate 3-kinase catalytic subunit alpha isoform (PIK3CA, Homo sapiens, UniProt P42336, E545K)
PIK3CA: Phosphatidylinositol 4,5-bisphosphate 3-kinase catalytic subunit alpha isoform (PIK3CA, Homo sapiens, UniProt P42336)
PIK3CA C420R: Phosphatidylinositol 4,5-bisphosphate 3-kinase catalytic subunit alpha isoform (PIK3CA, Homo sapiens, UniProt P42336, C420R)
PIK3CA Q546K: Phosphatidylinositol 4,5-bisphosphate 3-kinase catalytic subunit alpha isoform (PIK3CA, Homo sapiens, UniProt P42336, Q546K)
PIK3CA H1047Y: Phosphatidylinositol 4,5-bisphosphate 3-kinase catalytic subunit alpha isoform (PIK3CA, Homo sapiens, UniProt P42336, H1047Y)
PIK3CA I800L: Phosphatidylinositol 4,5-bisphosphate 3-kinase catalytic subunit alpha isoform (PIK3CA, Homo sapiens, UniProt P42336, I800L)

SMILES | target | effect on | technique | tested at | remaining binding [%]
CN(CCCC(F)(F)F)c1nccc(-c2cnn3ncccc23)n1 | PIK3CA E545A | binding | – | 1 µM | 100
C[C@@H](c1ccc(-n2cnc3c(N)ncnc32)cc1)N1CCc2nn(C)c(Cc3ccccc3)c2C1=O | PIK3CA E545K | binding | competition with immobilised ligand | 0.1 µM | 67
C[C@H](NC(=O)c1cnc2n1[C@](C)(Cc1ccc(C#N)cc1)C(=O)N2c1cc(Cl)c(F)c(Cl)c1)C(=O)NC1(c2ccccn2)CC1 | PIK3CA | cell-free assay | competition with immobilised ligand | 1 µM | 100
c1cncc(-c2cccc(Nc3nccc(NC4CCCCC4)n3)c2)c1 | PIK3CA C420R | binding | competition with immobilised ligand | 10 µM | 73
CS(=O)(=O)CCNCc1ccc(-c2ccc3ncnc(Nc4ccc(OCc5cccc(F)c5)c(Cl)c4)c3c2)o1 | PIK3CA | cell-free assay | competition with immobilised ligand | 0.1 µM | 98
C[C@@H]1CCN(c2nccc(-c3cnn4ncccc34)n2)C1 | PIK3CA E545K | binding | – | 1 µM | 66
COc1cnc(Nc2cccc(S(N)(=O)=O)c2)nc1N1CCN(c2ccccc2)C(=O)C1 | Phosphatidylinositol 4,5-bisphosphate 3-kinase catalytic subunit alpha isoform (PIK3CA, Homo sapiens, UniProt P42336, E542K) | binding | competition with immobilised ligand | 1 µM | 91
NS(=O)(=O)c1cc(NC(=O)Cc2ccccc2)ccc1Oc1cccc(Cl)c1 | PIK3CA E545A | cell-free assay | competition with immobilised ligand | 1 µM | 69
O=C(c1ccc(Nc2ncc(Cl)c(-c3ccc(Cl)s3)n2)cc1)N1CCC(N2CCCC2)CC1 | PIK3CA Q546K | binding | competition with immobilised ligand | 1 µM | 100
N[C@H]1CCN(c2nccc(-c3cnn4ncccc34)n2)C1 | PIK3CA H1047Y | binding | – | 1 µM | 56
Nc1cnc(N2CCc3cc(S(=O)(=O)Nc4c(F)cc(Cl)cc4F)cc(N4CCCC4=O)c32)nc1 | PIK3CA H1047Y | cell-free assay | competition with immobilised ligand | 1 µM | 100
CC1CCCN1c1nccc(-c2cnn3ncccc23)n1 (stereo not drawn) | PIK3CA Q546K | binding | – | 1 µM | 42
CCc1ccccc1C(=O)Nc1n[nH]c2c(C)c(F)c(C3C(C#N)=C(C)N(C)C(C)=C3C#N)cc12 | PIK3CA H1047Y | cell-free assay | competition with immobilised ligand | 1 µM | 77
O=C(NCCCN1CCOCC1)c1ccc(Nc2ncc(Cl)c(-c3ccc(Cl)s3)n2)cc1 | PIK3CA H1047Y | binding | competition with immobilised ligand | 1 µM | 95
F[C@@H]1CCN(c2nccc(-c3cnn4ncccc34)n2)C1 | Phosphatidylinositol 4,5-bisphosphate 3-kinase catalytic subunit alpha isoform (PIK3CA, Homo sapiens, UniProt P42336, H1047L) | binding | – | 1 µM | 100
O=C(NCc1ncc(C(F)(F)F)cc1Cl)c1ccc2c(c1)C1(CCS(=O)(=O)CC1)[C@@H](C1CC1)N2S(=O)(=O)c1ccc(F)cc1 | PIK3CA Q546K | cell-free assay | competition with immobilised ligand | 1 µM | 72
Cc1cnn2ncc(-c3ccnc(N(C)C)n3)c2c1 | PIK3CA H1047Y | binding | – | 1 µM | 98
NS(=O)(=O)c1cc(NC(=O)C2(c3ccccc3Cl)CC2)ccc1Oc1cccc(Cl)c1 | PIK3CA I800L | cell-free assay | competition with immobilised ligand | 1 µM | 100
CN1CCN(c2ccc(Nc3nccc(-c4cccc([N+](=O)[O-])c4)n3)cc2C(F)(F)F)CC1 | PIK3CA Q546K | binding | – | 10 µM | 37
COc1ccnn2ncc(-c3ccnc(N(C)C)n3)c12 | PIK3CA I800L | binding | – | 1 µM | 94
O=C(NCC1CCOCC1)c1n[nH]cc1NC(=O)c1c(F)cccc1F | PIK3CA Q546K | binding | competition with immobilised ligand | 1 µM | 77
Nc1ncc2c(n1)-c1c([nH]c3ccc(C#CC4CC4)cc13)CCCC2 | PIK3CA E545K | binding | competition with immobilised ligand | 1 µM | 100
O=C1CCc2cc(Nc3cc(OC4CCOCC4)c([N+](=O)[O-])cc3Cl)ccc2N1 | PIK3CA C420R | cell-free assay | competition with immobilised ligand | 1 µM | 97
O=C(c1ccc(Nc2ncc(Cl)c(-c3cc4ccccc4s3)n2)cc1)N1CCC(N2CCCC2)CC1 | PIK3CA I800L | binding | competition with immobilised ligand | 1 µM | 97
